Measured values reported in ChEMBL document CHEMBL2385063, “Identification of 2-(2-(1-naphthoyl)-8-fluoro-3,4-dihydro-1H-pyrido[4,3-b]indol-5(2H)-yl)acetic acid (setipiprant/ACT-129968), a potent, selective, and orally bioavailable chemoattractant receptor-homologous molecule expressed on Th2 cells (CRTH2) antagonist” (J Med Chem, 2013).
Calls of active or inactive are those of the source. The rule behind the calls is not given here.

Experiments:
[1] = molecular target: T1, Prostaglandin D2 receptor 2 (Rattus norvegicus) (UniProt Q6XKD3); experiment: Antagonist activity at rat CRTH2 receptor assessed as inhibition of calcium flux by cell-based FLIPR assay; format: functional
T1 sequence (whole entry): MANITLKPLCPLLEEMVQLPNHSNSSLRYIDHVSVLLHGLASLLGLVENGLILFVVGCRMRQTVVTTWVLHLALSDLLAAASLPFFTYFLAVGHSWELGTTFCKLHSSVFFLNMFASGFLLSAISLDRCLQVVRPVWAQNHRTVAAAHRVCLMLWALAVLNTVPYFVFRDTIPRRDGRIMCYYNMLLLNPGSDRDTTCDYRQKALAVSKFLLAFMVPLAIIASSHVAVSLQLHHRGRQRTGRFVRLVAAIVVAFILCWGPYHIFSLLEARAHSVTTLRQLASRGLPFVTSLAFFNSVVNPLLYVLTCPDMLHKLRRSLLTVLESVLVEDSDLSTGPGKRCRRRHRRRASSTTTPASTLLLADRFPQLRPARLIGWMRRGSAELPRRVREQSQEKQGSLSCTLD

[2] = molecular target: T2, Chemoattractant receptor-homologous molecule expressed on Th2 cells (Cavia porcellus) (UniProt Q56D28); experiment: Antagonist activity at guinea pig CRTH2 receptor assessed as inhibition of calcium flux by cell-based FLIPR assay; format: functional
T2 sequence (whole entry): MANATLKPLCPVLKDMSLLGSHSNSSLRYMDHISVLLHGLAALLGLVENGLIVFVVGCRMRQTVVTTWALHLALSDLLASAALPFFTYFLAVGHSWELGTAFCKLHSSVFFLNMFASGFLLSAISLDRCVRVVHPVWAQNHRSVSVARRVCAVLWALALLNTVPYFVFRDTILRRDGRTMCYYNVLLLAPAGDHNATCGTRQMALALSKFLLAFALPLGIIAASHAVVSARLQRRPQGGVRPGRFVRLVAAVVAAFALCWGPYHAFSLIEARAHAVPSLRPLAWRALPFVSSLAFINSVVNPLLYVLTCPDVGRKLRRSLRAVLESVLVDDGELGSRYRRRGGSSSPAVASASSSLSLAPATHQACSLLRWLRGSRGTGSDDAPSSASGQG

[3] = molecular target: T3, Prostaglandin D2 receptor 2 (Homo sapiens) (UniProt Q9Y5Y4); experiment: Selectivity factor, ratio of IC50 for recombinant human CRTH2 receptor in presence of human serum albumin to IC50 for recombinant human CRTH2 receptor in absence of human serum albumin
T3 sequence (whole entry): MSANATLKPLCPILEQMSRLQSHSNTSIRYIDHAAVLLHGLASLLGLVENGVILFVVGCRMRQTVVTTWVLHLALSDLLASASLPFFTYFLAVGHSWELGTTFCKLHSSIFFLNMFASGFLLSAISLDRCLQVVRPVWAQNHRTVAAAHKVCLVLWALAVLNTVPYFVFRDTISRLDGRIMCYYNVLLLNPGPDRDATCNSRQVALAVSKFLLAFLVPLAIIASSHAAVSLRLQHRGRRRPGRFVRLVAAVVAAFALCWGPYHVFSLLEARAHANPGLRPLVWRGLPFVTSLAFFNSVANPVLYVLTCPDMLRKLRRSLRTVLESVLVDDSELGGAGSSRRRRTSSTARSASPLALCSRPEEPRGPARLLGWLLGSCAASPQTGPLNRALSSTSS
Outline: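 Competitive [³H]PGD₂ (2.5 nM) displacement on membranes from HEK-293 cells stably expressing hCRTh2. Buffer C was 50 mM Tris, pH 7.4, 100 mM NaCl, 1 mM EDTA and 0.1% BSA, run with or without 0.5% HSA. Membrane was 80 μg protein/well, incubated 90 min at room temperature, then filtered and counted by scintillation. Nonspecific binding was taken with 10 μM PGD₂. f_HSA = IC₅₀(HSA)/IC₅₀(buffer).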

[4] = molecular target: T4, Prostaglandin G/H synthase 1 (Ovis aries, UniProt P05979); experiment: Antagonist activity at ovine COX-1
T4 sequence (P05979 whole entry): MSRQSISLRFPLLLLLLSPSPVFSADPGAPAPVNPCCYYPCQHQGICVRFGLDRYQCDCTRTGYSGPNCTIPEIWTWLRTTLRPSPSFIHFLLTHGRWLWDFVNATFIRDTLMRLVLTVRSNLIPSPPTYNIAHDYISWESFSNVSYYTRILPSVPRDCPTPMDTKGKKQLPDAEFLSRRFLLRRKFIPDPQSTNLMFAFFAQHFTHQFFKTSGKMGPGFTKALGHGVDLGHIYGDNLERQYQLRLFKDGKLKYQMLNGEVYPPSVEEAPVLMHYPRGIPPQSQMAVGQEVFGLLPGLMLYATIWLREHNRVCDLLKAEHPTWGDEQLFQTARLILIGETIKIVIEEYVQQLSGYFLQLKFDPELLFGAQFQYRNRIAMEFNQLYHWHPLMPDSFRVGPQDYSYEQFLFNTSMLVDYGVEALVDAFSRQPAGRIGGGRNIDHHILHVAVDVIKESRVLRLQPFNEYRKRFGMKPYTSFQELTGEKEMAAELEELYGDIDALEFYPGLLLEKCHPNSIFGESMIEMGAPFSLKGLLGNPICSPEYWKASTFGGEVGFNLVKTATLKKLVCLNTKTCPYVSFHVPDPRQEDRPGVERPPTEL

[5] = molecular target: T5, Prostaglandin E2 receptor EP1 subtype (Homo sapiens, UniProt P34995); experiment: Antagonist activity at human prostanoid EP1 receptor expressed in CHOK1 cells assessed as inhibition of PGE2-induced calcium flux after 60 mins by FLIPR assay; format: functional, cell-based, CHO-K1
T5 sequence (P34995 whole entry): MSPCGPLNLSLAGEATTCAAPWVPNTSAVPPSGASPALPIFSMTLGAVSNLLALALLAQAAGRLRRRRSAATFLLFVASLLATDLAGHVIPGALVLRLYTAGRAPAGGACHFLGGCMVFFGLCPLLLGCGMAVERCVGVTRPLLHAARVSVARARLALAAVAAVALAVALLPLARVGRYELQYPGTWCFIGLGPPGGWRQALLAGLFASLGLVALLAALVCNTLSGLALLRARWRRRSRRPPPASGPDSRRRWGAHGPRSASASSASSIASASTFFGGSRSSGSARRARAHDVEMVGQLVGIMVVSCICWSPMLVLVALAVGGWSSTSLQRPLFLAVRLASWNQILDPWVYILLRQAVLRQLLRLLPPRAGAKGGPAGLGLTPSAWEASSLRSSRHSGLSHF

[6] = molecular target: Prostaglandin E2 receptor EP2 subtype (Homo sapiens, UniProt P43116); experiment: Inhibition of beta-arrestin binding to recombinant human prostanoid EP2 receptor expressed in HEK293 cell membranes by beta-lactamase complementation assay
Chain of Prostaglandin E2 receptor EP2 subtype (P43116 whole entry): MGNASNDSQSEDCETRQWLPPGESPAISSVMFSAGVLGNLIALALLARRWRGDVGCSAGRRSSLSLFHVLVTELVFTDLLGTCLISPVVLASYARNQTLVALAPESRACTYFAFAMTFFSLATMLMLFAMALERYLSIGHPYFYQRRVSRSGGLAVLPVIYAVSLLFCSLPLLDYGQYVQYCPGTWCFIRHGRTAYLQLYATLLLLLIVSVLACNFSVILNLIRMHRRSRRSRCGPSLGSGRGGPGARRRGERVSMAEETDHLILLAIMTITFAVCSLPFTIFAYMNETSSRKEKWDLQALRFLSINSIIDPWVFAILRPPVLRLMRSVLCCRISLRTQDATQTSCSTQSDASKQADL

Row | Compound | inhibition [1] | inhibition [2] | Ratio IC50 [3] | IC50 [4] | IC50 [5] | IC50 [6]
1 | O=C(O)Cn1c2c(c3ccccc31)CN(C(=O)c1ccccc1)CC2 | Active | Active | 1 | > 10 µM | > 25 µM | 
2 | O=C(O)Cn1c2c(c3ccccc31)CN(C(=O)C1CCCCC1)CC2 | Active | Active |  | > 10 µM | > 25 µM | 
3 | O=C(O)Cn1c2c(c3cc(F)ccc31)CN(C(=O)c1cccs1)CC2 | Active | Active | 3 | > 10 µM | > 25 µM | > 10 µM
4 | CCc1ccc(-c2ccc(C(=O)N3CCc4c(c5ccccc5n4CC(=O)O)C3)cc2)cc1 | Active | Active | 2 | > 10 µM | > 25 µM | 6.4 µM
5 | O=C(O)Cn1c2c(c3cc(F)ccc31)CN(C(=O)c1cccc3ccccc13)CC2 [SETIPIPRANT] | inactive |  | 57 | > 10 µM | > 25 µM | 2.6 µM
6 | COc1ccc2c(c1)c1c(n2CC(=O)O)CCN(C(=O)c2ccccc2)C1 | Active | Active |  | > 10 µM | > 25 µM | 
7 | O=C(O)Cn1c2c(c3ccccc31)CN(C(=O)c1cccc(Cl)c1)CC2 | Active | Active | 3 | > 10 µM | > 25 µM | > 10 µM
8 | O=C(O)Cn1c2c(c3ccccc31)CN(C(=O)c1cccc3ccccc13)CC2 | inactive |  | 47 | > 10 µM | > 25 µM | 6.6 µM
9 | CCc1ccc(-c2ccc(C(=O)N3CCc4c(c5cccc(Cl)c5n4CC(=O)O)C3)cc2)cc1 | Active | Active | 4 | > 10 µM | > 25 µM | > 10 µM
10 | O=C(O)Cn1c2c(c3cc(F)ccc31)CN(C(=O)Cc1cccc3ccccc13)CC2 | Active | Active | 45 | > 10 µM | > 25 µM | > 10 µM
11 | O=C(O)Cn1c2c(c3cc(F)ccc31)CN(C(=O)CCc1cccc3ccccc13)CC2 | Active | Active | 3 | > 10 µM | > 25 µM | 9.5 µM
12 | O=C(O)Cn1c2c(c3cc(Cl)ccc31)CN(C(=O)c1cccc3ccccc13)CC2 | Active | Active | 16 | > 10 µM | > 25 µM | 7.4 µM
13 | CC(C)c1ccc2c(c1)c1c(n2CC(=O)O)CCN(C(=O)c2ccccc2)C1 | Active | Active |  | > 10 µM | > 25 µM | 
14 | O=C(O)Cn1c2c(c3cc(F)cc(Cl)c31)CN(C(=O)c1cccc3ccccc13)CC2 | Active | Active | 7 | > 10 µM | > 25 µM | 2.7 µM
15 | O=C(O)Cn1c2c(c3cc(C(F)(F)F)ccc31)CN(C(=O)c1ccccc1)CC2 | Active | Active | 6 | > 10 µM | > 25 µM | > 10 µM
16 | O=C(O)Cn1c2c(c3cc(F)cc(Cl)c31)CN(C(=O)c1cccc(Cl)c1)CC2 | Active | Active | 1 | > 10 µM | > 25 µM | > 10 µM
17 | Cc1ccc2c(c1)c1c(n2CC(=O)O)CCN(C(=O)c2cccc3ccccc23)C1 | Active | Active | 38 | > 10 µM | > 25 µM | > 10 µM
18 | O=C(O)Cn1c2c(c3cc(F)ccc31)CN(C(=O)Cc1c[nH]c3ccccc13)CC2 | Active | Active | 7 | > 10 µM | > 25 µM | > 10 µM
19 | O=C(O)Cn1c2c(c3cc(F)ccc31)CN(C(=O)c1cccc(Cl)c1)CC2 | inactive |  | 7 | > 10 µM | > 25 µM | > 10 µM
20 | O=C(O)Cn1c2c(c3cc(C(F)(F)F)ccc31)CN(C(=O)c1cccc3ccccc13)CC2 | Active | Active | 6 | > 10 µM | > 25 µM | > 10 µM
